Test results: PMC7115615 (European Journal of Medicinal Chemistry, 2013)
pEC50: −log10 of the molar value. Read-outs that look alike come from different tables or passages of the source.

What was measured:
[1] = test system: panel of approximately sixty human tumor cell lines; assay: NCI one-dose primary anticancer assay; type: cell-based; conditions: for activity at 10 µM: Homo sapiens, 60 cell, 48 h; for anticancer activity in words / number of cell lines against which the compound was effective: 1 dose 10 μM
Procedure, shortened: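 NCI DTP single-dose screen on approximately sixty human tumor cell lines from nine cancer types. Test compound added at 10⁻⁵ M and cultures incubated 48 h. End point by sulforhodamine B protein staining, read spectrophotometrically. Result expressed as percent growth of treated cells relative to untreated control cells.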

SARS CoV Urbani = assay: microbe, parasite or virus in culture; type: cell-based, SARS coronavirus; conditions: for pEC50: Severe acute respiratory syndrome coronavirus
[2] = test system: Leukemia subpanel tumor cell lines; assay: NCI five-dose anticancer assay; type: cell-based, human; conditions: for GI50: Homo sapiens; for TGI: Leukemia subpanel average, five concentrations
Procedure, shortened: (§1)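 Approximately sixty human tumor cell lines from nine cancer types, tested by the NCI DTP protocol. Test compound given at five 10-fold dilutions (100, 10, 1, 0.1, 0.01 μM) with 48 h continuous exposure. SRB protein staining read spectrophotometrically at time zero, in untreated control and in treated wells. […] MG_MID averages each parameter over all cell lines.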

Melanoma cell lines = assay: NCI five-dose anticancer assay; type: cell-based, human; conditions: 48 h; for GI50: Homo sapiens; for TGI: Melanoma subpanel average, five concentrations
Procedure, shortened: as §1

[3] = test system: NSC lung cancer cell lines; assay: NCI five-dose anticancer assay; type: cell-based, human; conditions: 48 h; for GI50: Homo sapiens; for TGI: NSC lung cancer subpanel average, five concentrations
Procedure, shortened: as §1

[4] = test system: Ovarian cancer cell lines; assay: NCI five-dose anticancer assay; type: cell-based, human; conditions: 48 h; for GI50: Homo sapiens; for TGI: Ovarian cancer subpanel average, five concentrations
Procedure, shortened: as §1

CNS cancer cell lines = assay: NCI five-dose anticancer assay; type: cell-based, human; conditions: 48 h; for TGI: CNS cancer subpanel average, five concentrations; for GI50: Homo sapiens
Procedure, shortened: as §1

Colon cancer cell lines = assay: NCI five-dose anticancer assay; type: cell-based, human; conditions: 48 h; for TGI: Colon cancer subpanel average, five concentrations; for GI50: Homo sapiens
Procedure, shortened: as §1

[5] = test system: panel of approximately sixty tumor cell lines; assay: NCI five-dose anticancer assay; type: cell-based; conditions: Homo sapiens, read-out: GI50 MG_MID
Procedure, shortened: as §1

Breast cancer cell lines = assay: NCI five-dose anticancer assay; type: cell-based, human; conditions: 48 h; for TGI: Breast cancer subpanel average, five concentrations
Procedure, shortened: as §1

Renal cancer cell lines = assay: NCI five-dose anticancer assay; type: cell-based, human; conditions: 48 h; for GI50: Homo sapiens; for TGI: Renal cancer subpanel average, five concentrations
Procedure, shortened: as §1

[6] = test system: Flu A (H5N1) Duck/MN/1525/81; type: cell-based
[7] = test system: four strains of influenza virus; assay: Primary antiviral assay, influenza strains taken together; type: cell-based
[8] = test system: Prostate cancer cell lines; assay: NCI five-dose anticancer assay; type: cell-based; conditions: Homo sapiens, 48 h
Procedure, shortened: as §1

MOLT-4 = assay: NCI five-dose anticancer assay; type: cell-based, human; conditions: MOLT-4, Leukemia; 48 h
Procedure, shortened: as §1

HS 578T = assay: NCI five-dose anticancer assay; type: cell-based, human; conditions: Breast cancer, 48 h
Procedure, shortened: as §1

Row | Compound | activity at 10 µM ([1]; read-out: Mean growth %) | activity at 10 µM ([1]; read-out: Range of growth %) | anticancer activity in words [1] | SI (SARS CoV Urbani) | pEC50 (SARS CoV Urbani) | also measured
1 | COc1ccc(C2CC(c3ccc4ccccc4c3)=NN2C2SC(=O)N(CN3CCN(C(C)=O)CC3)C2=O)cc1 (centres unmarked) [3c, 3-(4-Acetylpiperazin-1-ylmethyl)-5-[5-(4-methoxyphenyl)-3-naphthalen-2-yl-4,5-dihydro-pyrazol-1-yl]-thiazolidine-2,4-dione] | 101% | 82.2 to 126% | – | – | – | –
2 | O=C1NC(=O)C(N2N=C(c3ccc4ccccc4c3)CC2c2ccc(Cl)cc2)S1 (centres unmarked) [1b, 5-[5-(4-Chlorophenyl)-3-naphthalen-2-yl-4,5-dihydropyrazol-1-yl]-thiazolidine-2,4-dione] | 105% | 74.9 to 170% | did not show any activity | 0 | < 4.63 | –
3 | COc1ccc(C2=NN(C(=O)/C=C3\SC(=O)NC3=O)C(c3ccccc3O)C2)cc1 (centres unmarked) [4d, 5-{2-[5-(2-Hydroxyphenyl)-3-(4-methoxyphenyl)-4,5-dihydropyrazol-1-yl]-2-oxoethylidene}-thiazolidine-2,4-dione] | 60.1% | -27.3 to 160% | – | – | – | number of cell lines against which the compound was effective [1]: 12 cell lines; GI50 ([2]; 48 h): 3.28 µM; GI50 ([2]; read-out: GI50 values range): 2.12 to 4.58 µM; TGI ([2]; 48 h): 25.31 µM; GI50 (Melanoma cell lines): 8.07 µM; TGI (Melanoma cell lines): 28.21 µM; GI50 [3]: 7.91 µM; TGI [3]: 42.06 µM; GI50 [4]: 11.4 µM; TGI [4]: 79.20 µM; TGI (CNS cancer cell lines): 24.10 µM; GI50 (CNS cancer cell lines): 7.57 µM; TGI (Colon cancer cell lines): 21.01 µM; GI50 (Colon cancer cell lines): 5.73 µM; GI50 [5]: 7.02 µM; TGI (Breast cancer cell lines): 47.30 µM; GI50 (Breast cancer cell lines; Homo sapiens): 6.5 µM; GI50 (Renal cancer cell lines): 8.13 µM; TGI (Renal cancer cell lines): 44.04 µM
4 | Cc1ccc(NC(=O)CN2C(=O)SC(N3N=C(c4ccc5ccccc5c4)CC3c3ccc(Cl)cc3)C2=O)cc1 (centres unmarked) [2b, 2-{5-[5-(4-Chlorophenyl)-3-naphthalen-2-yl-4,5-dihydropyrazol-1-yl]-2,4-dioxothiazolidin-3-yl}-N-p-tolylacetamide] | – | – | – | 0 | < 3.45 | –
5 | COc1ccc(C2CC(c3ccc4ccccc4c3)=NN2C2SC(=O)N(CN3CCN(Cc4ccccc4)CC3)C2=O)cc1 (centres unmarked) [3d, 3-(4-Benzylpiperazin-1-ylmethyl)-5-[5-(4-methoxyphenyl)-3-naphthalen-2-yl-4,5-dihydropyrazol-1-yl]-thiazolidine-2,4-dione] | 103% | 74.5 to 127% | – | – | – | –
6 | COc1ccc(C2CC(c3ccc4ccccc4c3)=NN2C2SC(=O)N(CN3CCCCC3)C2=O)cc1 (centres unmarked) [3a, 5-[5-(4-Methoxyphenyl)-3-naphthalen-2-yl-4,5-dihydropyrazol-1-yl]-3-piperidin-1-ylmethylthiazolidine-2,4-dione] | 101% | 69.5 to 113% | – | – | – | –
7 | CCN1CCN(CN2C(=O)SC(N3N=C(c4ccc5ccccc5c4)CC3c3ccc(Cl)cc3)C2=O)CC1 (centres unmarked) [3e, 5-[5-(4-Chlorophenyl)-3-naphthalen-2-yl-4,5-dihydropyrazol-1-yl]-3-(4-ethylpiperazin-1-ylmethyl)-thiazolidine-2,4-dione] | – | – | – | 0 | < 4.78 | –
8 | CC(=O)N1CCN(CN2C(=O)SC(N3N=C(c4ccc5ccccc5c4)CC3c3ccc(Cl)cc3)C2=O)CC1 (centres unmarked) [3f, 3-(4-Acetylpiperazin-1-ylmethyl)-5-[5-(4-chlorophenyl)-3-naphthalen-2-yl-4,5-dihydropyrazol-1-yl]-thiazolidine-2,4-dione] | 102% | 76.4 to 131% | did not show any activity | – | – | –
9 | COc1ccc(C2CC(c3ccc4ccccc4c3)=NN2C2SC(=O)NC2=O)cc1 (centres unmarked) [1a, 5-[5-(4-Methoxyphenyl)-3-naphthalen-2-yl-4,5-dihydropyrazol-1-yl]-thiazolidine-2,4-dione] | 102% | 77.5 to 114% | did not show any activity | 0 | < 4.63 | –
10 | COc1ccc(C2CC(c3ccc4ccccc4c3)=NN2C2SC(=O)N(CN3CCOCC3)C2=O)cc1 (centres unmarked) [3b, 5-[5-(4-Methoxyphenyl)-3-naphthalen-2-yl-4,5-dihydropyrazol-1-yl]-3-morpholin-4-ylmethylthiazolidine-2,4-dione] | 99.5% | 67.5 to 122% | – | – | – | –
11 | COc1ccc(C2CC(c3ccccc3)=NN2C(=O)/C=C2\SC(=O)NC2=O)cc1 (centres unmarked) [4a, 5-{2-[5-(4-Methoxyphenyl)-3-phenyl-4,5-dihydropyrazol-1-yl]-2-oxoethylidene}-thiazolidine-2,4-dione] | 96.6% | 39.1 to 147% | moderately effective against few cell lines | – | – | –
12 | COc1ccc(C2CC(c3ccc4ccccc4c3)=NN2C2SC(=O)N(CC(=O)Nc3ccc(C)cc3)C2=O)cc1 (centres unmarked) [2a, 2-{5-[5-(4-Methoxyphenyl)-3-naphthalen-2-yl-4,5-dihydropyrazol-1-yl]-2,4-dioxothiazolidin-3-yl}-N-p-tolylacetamide] | 99.2% | 76.6 to 114% | did not show any activity | 0 | < 3.50 | SI [6]: >16.3; activity against other influenza strains, in words [7]: did not have significant activity
13 | COc1ccc(NC(=O)CN2C(=O)S/C(=C\C(=O)N3N=C(c4ccc5ccccc5c4)CC3c3ccc(OC)cc3)C2=O)cc1 (centres unmarked) [5d, N-(4-Methoxyphenyl)-2-(5-{2-[5-(4-methoxyphenyl)-3-naphthalen-2-yl-4,5-dihydropyrazol-1-yl]-2-oxoethylidene}-2,4-dioxothiazolidin-3-yl)-acetamide] | 98% | 74.7 to 119% | did not show any activity | – | – | –
14 | O=C1NC(=O)/C(=C/C(=O)N2N=C(c3ccc4ccccc4c3)CC2c2ccc(Cl)cc2)S1 (centres unmarked) [4f, 5-{2-[5-(4-Chlorophenyl)-3-naphthalen-2-yl-4,5-dihydropyrazol-1-yl]-2-oxoethylidene}-thiazolidine-2,4-dione] | 51% | -5.27 to 109% | – | – | – | number of cell lines against which the compound was effective [1]: 18 cell lines; GI50 [8]: 4.61 µM; GI50 ([2]; read-out: GI50 values range): 1.64 to 3.2 µM; TGI ([2]; 48 h): 7.38 µM; GI50 (Melanoma cell lines): 4.08 µM; TGI (Melanoma cell lines): 45.88 µM; GI50 [3]: 3.52 µM; TGI [3]: 61.59 µM; GI50 [4]: 9.79 µM; TGI [4]: 79.83 µM; TGI (CNS cancer cell lines): 31.99 µM; GI50 (CNS cancer cell lines): 4.09 µM; TGI (Colon cancer cell lines): 63.20 µM; GI50 (Colon cancer cell lines): 3.53 µM; GI50 [5]: 4.38 µM; TGI (MOLT-4): 7.41 µM; TGI (Breast cancer cell lines): 15.85 µM; GI50 (Renal cancer cell lines): 4.66 µM; TGI (Renal cancer cell lines): 53.25 µM; TGI (HS 578T): 8.26 µM
15 | COc1ccc(NC(=O)CN2C(=O)SC(N3N=C(c4ccc5ccccc5c4)CC3c3ccc(Cl)cc3)C2=O)cc1 (centres unmarked) [2c, 2-{5-[5-(4-Chlorophenyl)-3-naphthalen-2-yl-4,5-dihydropyrazol-1-yl]-2,4-dioxothiazolidin-3-yl}-N-(4-methoxyphenyl)-acetamide] | – | – | – | 0 | < 3.47 | –
16 | COc1ccc(C2CC(c3ccc4ccccc4c3)=NN2C(=O)/C=C2\SC(=O)NC2=O)cc1 (centres unmarked) [4e, 5-{2-[5-(4-Methoxyphenyl)-3-naphthalen-2-yl-4,5-dihydropyrazol-1-yl]-2-oxoethylidene}-thiazolidine-2,4-dione] | 99.7% | 78.7 to 132% | did not show any activity | – | – | –
